The subject of this series is U87MG human glioma xenografts. The series can be described thus: Biodistribution in athymic nude mice bearing U87MG human glioma xenografts. It is filed as in vivo. As to conditions: 4 h p.i., tail vein injection. The essentials:
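Female athymic nu/nu mice carried U87MG xenografts (5 × 10^6 cells s.c. in both upper shoulder flanks) and were used 4 weeks after inoculation. HPLC-purified 64Cu tracer in saline (~30 μCi/mL, 0.20 μm filtered) was given at ~3 μCi by tail vein. Five mice per time point (0.5, 1, 2, 4, 24 h p.i.) were killed by pentobarbital overdose. Heart blood and organs were weighed and γ-counted, giving %ID/g and %ID/organ.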

Molecules are shown by their SMILES.

`[Cl][64Cu][Cl]` [^64CuCl2] yielded a tumor uptake of 1.8 %ID/g.

Values taken from PMC3148415 (Molecular pharmaceutics, 2011).
